Data from ChEMBL document CHEMBL4354811, “Discovery of Novel Aryl Carboxamide Derivatives as Hypoxia-Inducible Factor 1α Signaling Inhibitors with Potent Activities of Anticancer Metastasis” (J Med Chem, 2019).

Each molecule was assayed against Hypoxia-inducible factor 1-alpha (Homo sapiens) (UniProt Q16665) (assay: Inhibition of HIF1alpha transcriptional activity in hypoxia-induced human HCCLM3 cells co-transfected with luciferase reporter plasmid containing five copies of HREs and pRL-SV40 plasmid encoding Renilla luciferase at 10 uM incubated with compound under normoxia for 1 hr followed by hypoxia induction and measured after 24 hrs by HRE-dependent dual luciferase reporter gene assay relative to control).
Sequence of Hypoxia-inducible factor 1-alpha (Homo sapiens) (Q16665 whole entry, looked up): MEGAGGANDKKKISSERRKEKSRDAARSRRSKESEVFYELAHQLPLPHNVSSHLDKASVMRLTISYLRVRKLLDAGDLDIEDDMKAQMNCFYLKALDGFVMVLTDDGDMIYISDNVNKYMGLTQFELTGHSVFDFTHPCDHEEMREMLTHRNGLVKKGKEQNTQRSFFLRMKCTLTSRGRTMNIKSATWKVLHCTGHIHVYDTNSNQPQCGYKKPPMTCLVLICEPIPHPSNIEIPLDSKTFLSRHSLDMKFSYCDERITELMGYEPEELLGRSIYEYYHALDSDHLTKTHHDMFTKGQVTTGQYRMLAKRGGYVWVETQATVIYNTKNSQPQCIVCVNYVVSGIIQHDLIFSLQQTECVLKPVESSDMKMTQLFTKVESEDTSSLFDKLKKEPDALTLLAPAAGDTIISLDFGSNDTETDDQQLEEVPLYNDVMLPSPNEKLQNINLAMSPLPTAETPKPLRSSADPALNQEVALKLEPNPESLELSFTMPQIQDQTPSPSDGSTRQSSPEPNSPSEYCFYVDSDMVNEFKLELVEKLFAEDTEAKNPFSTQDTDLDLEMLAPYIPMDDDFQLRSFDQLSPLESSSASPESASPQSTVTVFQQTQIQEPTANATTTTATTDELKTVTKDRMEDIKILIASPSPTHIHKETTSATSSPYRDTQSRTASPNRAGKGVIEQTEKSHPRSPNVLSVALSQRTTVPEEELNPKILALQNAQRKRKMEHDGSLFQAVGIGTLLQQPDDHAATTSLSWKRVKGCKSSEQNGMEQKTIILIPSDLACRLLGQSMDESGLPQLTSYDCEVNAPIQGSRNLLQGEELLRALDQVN
Procedure, shortened: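 LM3 cells co-transfected with firefly luciferase reporter carrying five HRE copies plus pRL-SV40 Renilla plasmid; after transfection treated and kept under hypoxia; firefly luminescence normalized to Renilla. Single-point inhibition rate at 10 μM; IC50 for selected compounds.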

inhibition [%] | Structure (SMILES)
12.8 | Cc1ccc(C(=O)NCCc2ccncc2)o1
42 | O=C(NCCc1ccncc1)c1ccc(-c2ccccc2)cc1
33.2 | O=C(NCCc1ccccc1F)c1ccc(-c2ccc(O)cc2)cn1
47.4 | O=C(NCCc1ccncc1)c1ccc(-c2ccccc2)nc1
19.9 | O=C(NCCc1ccncc1)c1csc(-c2ccncc2)n1
42.7 | Cc1nc(C(=O)NCCc2ccccc2Cl)cs1
18.4 | O=C(NCCc1ccccc1Cl)c1csc(-c2ccncc2)n1
53.8 | COc1cccc(-c2ccc(C(=O)NCCc3ccccc3F)nc2)c1
5.1 | Cc1nc(C(=O)NCCc2ccccn2)cs1
38.7 | O=C(NCCc1ccncc1)c1coc(-c2ccccc2)n1
3.1 | Cc1ccc(C(=O)NCCc2ccncc2)cc1
36.4 | Cc1cccc(C(=O)NCCc2ccncc2)n1
53.5 | O=C(NCCc1ccncc1)c1ncc(-c2ccccc2)o1
31.8 | Cc1ccc(CCNC(=O)c2ccc(-c3ccccc3)cn2)cc1
31.3 | Cc1nc(C(=O)NCCc2ccncc2)cs1
58.7 | O=C(NCCc1cccc(F)c1)c1ccc(-c2ccccc2)cn1
44.5 | O=C(NCCc1cccnc1)c1ccc(-c2ccccc2)cn1
40.5 | O=C(NCCc1ccccc1Cl)c1noc(-c2ccccc2)n1
2.4 | Cc1nc(C(=O)NCCc2cccnc2)cs1
44.1 | O=C(NCCc1ccccc1Cl)c1nc(-c2ccccc2)no1
46.1 | O=C(NCCc1ccc(F)cc1)c1ccc(-c2ccccc2)cn1
45.3 | Cc1ccc(C(=O)NCCc2ccccc2Cl)cc1
41.8 | O=C(NCCc1ccccc1Cl)c1nnc(-c2ccccc2)o1
45.1 | O=C(NCCc1ccccc1Cl)c1ccc(-c2ccccc2)nc1
48.7 | O=C(NCCc1ccncc1)c1csc(-c2ccccc2)n1
57.2 | O=C(NCCc1ccccc1F)c1ccc(-c2ccco2)cn1

inhibition [%] | Structure (SMILES)
6.5 | Cc1nc(C(=O)NCCCc2ccccc2)cs1
54.1 | O=C(NCCc1ccccc1Cl)c1csc(-c2ccccc2)n1
1.2 | Cc1nc(C(=O)NCCc2cccc(Cl)c2)cs1
49.7 | O=C(NCCc1ccncc1)c1noc(-c2ccccc2)n1
36.9 | O=C(NCCc1ccncc1)c1nc(-c2ccccc2)no1
41.2 | O=C(NCCc1ccccc1F)c1ccc(-c2ccc(F)cc2)cn1
56.7 | O=C(NCCc1ccccc1Cl)c1cc(-c2ccccc2)ncn1
13.1 | N#Cc1ccc(-c2ccc(C(=O)NCCc3ccccc3F)nc2)cc1
0.3 | O=C(NCCc1ccccc1F)c1ccc(-c2cccc(O)c2)cn1
40.2 | O=C(NCCc1ccc([N+](=O)[O-])cc1)c1ccc(-c2ccccc2)cn1
33.9 | O=C(NCCc1ccncc1)c1csc(-c2cccnc2)n1
43.7 | O=C(NCCc1ccccn1)c1ccc(-c2ccccc2)cn1
58.2 | O=C(NCCc1ccc(Cl)cc1)c1ccc(-c2ccccc2)cn1
17.4 | Cc1ccc(C(=O)NCCc2ccccc2Cl)o1
43.6 | O=C(NCCc1ccccc1F)c1ccc(-c2ccccc2O)cn1
21.6 | O=C(NCCc1ccccc1Cl)c1csc(-c2cccnc2)n1
3.1 | Cc1nc(C(=O)NCc2ccccc2)cs1
57.5 | O=C(NCCc1ccccc1F)c1ccc(-c2ccncc2)cn1
55.3 | O=C(NCCc1ccccc1F)c1ccc(-c2cccc(F)c2)cn1
51.4 | O=C(NCCc1ccccc1Cl)c1coc(-c2ccccc2)n1
44.5 | N#Cc1cccc(-c2ccc(C(=O)NCCc3ccccc3F)nc2)c1
36.9 | O=C(NCCc1ccc(O)cc1)c1ccc(-c2ccccc2)cn1
0.6 | Cc1nc(C(=O)NCCc2ccc(Cl)cc2)cs1
37.3 | Cc1cccc(C(=O)NCCc2ccccc2Cl)n1
52.3 | O=C(NCCc1ccccc1Cl)c1ncc(-c2ccccc2)o1
45.6 | COc1ccc(-c2ccc(C(=O)NCCc3ccccc3F)nc2)cc1
